“And” between values parts separate entries of the source, which are not always exact repeats. Equal values may be shown once.
How the values were obtained:
[1] = system: HP1α; conditions: ref [27]; cited from earlier work
[2] = target: T1, HP1α-DNA condensates (Homo sapiens, UniProt P45973); assay: Microrheology; type: physicochemical
Outline: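 HP1α at 20 μM with 40nM 2.5kbp, 20nM 4kbp or 9nM 10kbp DNA, with or without 10 or 42μM H3K9me3 peptide. 200nm carboxylated fluorescent beads were embedded and tracked on a spinning-disc confocal (x63/1.4NA oil) at 200ms interval, 1000 frames, 10–50ms exposure, 23°C ± 2°C. Beads near boundaries were avoided. 2D MSD was time- and ensemble-averaged, and α was taken as the log-log slope versus lag time.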

[3] = target: T1, HP1α-DNA condensates; assay: FRAP of Alexa-488 labeled HP1α in HP1α-DNA condensates; type: physicochemical; conditions: for FRAP dynamics of HP1α, in words: HP1α-DNA condensates, all three DNA lengths, no histone peptide
Outline: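 Alexa-488 maleimide-labeled HP1α (~1%) mixed with unlabeled protein to 20uM in 70mM KCl, 20mM HEPES, 1mM DTT, pH 7.4. DNA 40nM (2.5kbp) to 9nM (10kbp), with or without H3K9me3 peptide up to 42μM, at 23°C. A 0.5–1um area bleached on a spinning-disc confocal. Recovery was fitted to an exponential to give mobile fraction (I0) and half-time ln(2)/β.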

[4] = system: DNA (2.5kbp, 4kbp, 10kbp); assay: Phase separation of HP1α with DNA of different length; type: physicochemical
Outline: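 HP1α was 0.22um-filtered, buffer-exchanged and mixed with dsDNA to 20uM HP1α (12.5–20μM tested) and nanomolar DNA. Buffer was 70mM KCl, 20mM HEPES, 1mM DTT, pH 7.5, in a 7ul reaction at 23°C on Pluronic F-127–treated slides. Imaging used wide-field DIC with a ×40 air objective at t=0 and 60 min.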

[5] = 70mM KCl, 20mM HEPES, 1mM DTT, pH 7.5
[6] = with HP1α 12.5μM-20μM, 70mM KCl, 20mM HEPES, 1mM DTT, pH 7.5

T1 sequence (P45973 whole entry): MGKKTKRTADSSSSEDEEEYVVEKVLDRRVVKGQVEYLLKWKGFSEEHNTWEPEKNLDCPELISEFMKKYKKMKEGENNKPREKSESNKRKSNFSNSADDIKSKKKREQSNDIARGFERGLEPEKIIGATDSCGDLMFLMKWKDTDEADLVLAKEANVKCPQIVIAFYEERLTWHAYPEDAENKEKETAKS

In the case of “H3K4me3: human N-terminal histone H3 tail (residues 1–22) with trimethylation of lysine 4, purchased from Bachem”, the “binding of HP1α chromodomain to histone H3 mark” value (“binding of HP1α chromodomain” for short) [1] is listed as “does not bind”.
For “H3K9me3: human N-terminal histone H3 tail (residues 1–22) with trimethylated lysine 9, purchased from Bachem [reference compound]”, the “decrease in α with H3K9me3 compared with lengthening the DNA to 10kbp” value ([2]; 2.5kb DNA condensates) is given as “more pronounced”, the “binding of HP1α chromodomain” value [1] is given as “recognizes and binds specifically” and the “mobile fraction of HP1α in condensates with peptide, 10μM peptide” value ([3]; H3K9me3 peptide 10μM, Alexa488-HP1α, 2.5kbp DNA condensates, FRAP) is given as ~ 100%.
In the case of “HP1α: Recombinantly expressed and purified HP1α (MW = 22kDa) from Biomatik Corporation”, the “average diffusive exponent α, 10kbp DNA condensates” value ([2]; 20 μM HP1α and 9nM 10kbp DNA, no peptide, 200nm beads, 200ms interval, 23°C) is reported as 0.58±0.05, the “average diffusive exponent α, 4kbp DNA condensates” value ([2]; 20 μM HP1α and 20nM 4kbp DNA, no peptide, 200nm beads, 200ms interval, 23°C) is reported as 0.72±0.02 and the “diffusive exponent α, 2.5kbp DNA condensates” value ([2]; 20 μM HP1α and 40nM 2.5kbp DNA, no peptide, 200nm beads, 200ms interval, 23°C) is reported as 0.85±0.06 and ~ 0.85±0.06. The “morphology with 4kbp DNA (9nM or 15nM) at t=0min and t=60min” value ([4]; 20μM HP1α, DIC 40x) was “spherical condensates can be seen”, the “morphology change with 10kbp DNA (9nM or 15nM) over 1hour” value ([4]; 20μM HP1α, t=0min and t=60min, DIC 40x) was “changes in the morphology (from asymmetric to spherical)” and the “assembly morphology with 10kbp DNA” value [4, 5] was “assemblies with an asymmetric morphology were initially observed before transitioning to spherical droplets”. For the same substance, the “droplet morphology with 2.5kbp and 4kbp DNA” value [4, 5] was “spherical droplets appeared instantaneously”, the “time of transition from asymmetric to spherical droplets with 10kbp DNA” value [4, 5] was no more than 1 h and the “solubility / phase behavior of HP1α in the absence of DNA” value ([4]; same HP1α concentration, 70mM KCl, 20mM HEPES, 1mM DTT, pH 7.5) was “remains soluble”. The “phase separation with DNA” value ([4]; three DNA lengths (2500, 4000, 10000 bp) at nanomolar concentrations, 70mM KCl, 20mM HEPES, 1mM DTT, pH 7.5, 23°C, DIC 40x) was “undergoes phase separation”, the “DNA concentration inducing phase separation, 2500 bp DNA” value [4, 6] was 30 nM and the “DNA concentration inducing phase separation, 10000 bp DNA” value [4, 6] was 9 nM. The “FRAP dynamics of HP1α, in words” value [3] was “remain dynamic” and the “FRAP dynamics of HP1α, in words” value ([3]; listed as HP1a) was “rapid recovery”.
For “unmodified H3: unmodified human N-terminal histone H3 tail (residues 1–22), purchased from Bachem”, the “binding of HP1α chromodomain” value [1] is given as “does not bind”.
